ChEMBL document CHEMBL1149473, “Anti-AIDS agents 69. Moronic acid and other triterpene derivatives as novel potent anti-HIV agents” (J Med Chem, 2006)
One block for each compound: values may come before it. The source made the active and inactive calls. No cut-off for these calls is given here.

What was measured:
MT4 [1] = assay: Antiviral activity against HIV1 NL4-3 in MT4 cells; assay type: functional, cell-based; conditions: for EC50: Homo sapiens, NL4-3, MT4
Outline: (§1)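 MT4 cells were infected with HIV-1 at MOI 0.01 using the strain named in the line. NL4-3 is a T-cell adapted X4 wild-type virus. PI-R is M46I/L63P/V82T/I84V, resistant to multiple protease inhibitors. Supernatants were collected on day 4 postinfection for p24 ELISA. EC50 = concentration inhibiting replication by 50%.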

[2] = Inhibition of membrane fusion between HIV1 NL4-3 envelope gene expressing COS cells and TZM cells; assay type: functional, cell-based
Outline: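 COS cells were electroporated with pSRHS carrying the HIV-1 NL4-3 envelope genes (2 µg per 10⁶ cells, 950 µF, 150 V) and cultured 1 day. They were then mixed with TZM cells (10⁴ COS : 10 × 10⁴ TZM) with compound at various concentrations, 37 °C, 24 h. Luciferase read-out. EC50 = 50% inhibition of envelope-mediated fusion.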

H9 [3] = assay: Cytotoxicity against human H9 lymphocytes; assay type: functional, cell-based
Outline: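 Mock-infected H9 cells were treated in parallel with the antiviral plates under identical conditions, without virus, and were read by XTT on day 6. IC50 = concentration toxic to 50% of mock-infected cells.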

MT4 [4] = assay: Antiviral activity against HIV1 FHR2 replication in MT4 cells; assay type: functional, cell-based; conditions: Homo sapiens; outline: as §1
H9 [5] = assay: Antiviral activity against HIV1 3B in H9 lymphocytes; assay type: functional, cell-based; conditions: for EC50: Homo sapiens
Outline: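 HIV-1 IIIB isolate (125 TCID50) added to H9 cells at 3 × 10⁵ cells/mL in RPMI 1640 with 10% fetal calf serum and L-glutamine, 37 °C, 5% CO2. Media replaced on days 1 and 4 postinfection. Supernatant p24 antigen capture on day 6. EC50 = concentration suppressing replication by 50%. AZT run as positive control each experiment.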

[6] = Cytotoxicity against COS-TZM fused cells; assay type: functional, cell-based
Outline: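 Cytotoxicity was determined as IC50 in a one-day assay, matching the fusion assay duration. The highest concentration tested was 10 µg/mL.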

MT4 [7] = assay: Cytotoxicity against human MT4 cells; assay type: functional, cell-based
Outline: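 Cytotoxicity was measured in MT4 cells and given as IC50, the concentration decreasing viable cell number by 50%.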

[8] = Therapeutic index, IC50 for H9/EC50 for HIV 3B; assay type: cell-based; conditions: human, H9 cells; read-out: Ratio IC50/EC50
Outline: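 Therapeutic index is IC50 divided by EC50. IC50 is the XTT toxicity in mock-infected H9 cells. EC50 is the 50% suppression of p24 in HIV-1 IIIB-infected H9 cells at day 6.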

MT4 [9] = assay: Antiviral activity against HIV1 NL4-3 replication in human MT4 cells; assay type: functional, cell-based; conditions: NL4-3, MT4; outline: as §1
[10] = Therapeutic index, IC50 for MT-4/EC50 for HIV1 NL4-3; conditions: human, MT-4 cells
MT4 [11] = assay: Antiviral activity against HIV1 PI-R replication in human MT4 cells; assay type: functional, cell-based; outline: as §1
MT4 [12] = assay: Antiviral activity against HIV1 FHR2 replication in MT4 cells at 5 uM; assay type: functional, cell-based
MT4 [13] = assay: Cytotoxicity against human MT4 cells at 5 uM; assay type: functional, cell-based

EC50 [2]: 5850 nM | EC50 (H9 [5]): 17 nM
SMILES: CC(C)C[C@@H](CO)NC(=O)[C@]12CCC(C)(C)C=C1[C@H]1CC[C@@H]3[C@@]4(C)CC[C@H](OC(=O)CC(C)(C)C(=O)O)C(C)(C)[C@@H]4CC[C@@]3(C)[C@]1(C)CC2
EC50 (MT4 [1]): 45 nM | IC50 (H9 [3]): > 42700 nM | EC50 (MT4 [4]): 2780 nM | IC50 [6]: > 14600 nM | IC50 (MT4 [7]): 23500 nM | selectivity ratio [8]: > 2500 | EC50 (MT4 [9]): 45 nM | selectivity ratio [10]: 522 | EC50 (MT4 [11]): 88 nM

EC50 [2]: 5210 nM | EC50 (H9 [5]): 7 nM
SMILES: CC1(C)C=C2[C@H]3CC[C@@H]4[C@@]5(C)CC[C@H](OC(=O)CC(C)(C)C(=O)O)C(C)(C)[C@@H]5CC[C@@]4(C)[C@]3(C)CC[C@@]2(C(=O)NCCCCCCCCCCC(=O)O)CC1
EC50 (MT4 [1]): 110 nM | IC50 (H9 [3]): 24000 nM | IC50 [6]: > 13000 nM | IC50 (MT4 [7]): 19500 nM | selectivity ratio [8]: 3400 | selectivity ratio [10]: 177

EC50 (H9 [5]): 2600 nM
SMILES: C=C(C)[C@@H]1CC[C@]2(C)CC[C@]3(C)[C@H](CC[C@@H]4[C@@]5(C)CC[C@H](OC(=O)CC(C)(C)C(=O)O)C(C)(C)[C@@H]5CC[C@]43C)[C@@H]12
EC50 (MT4 [1]): 21600 nM | IC50 (H9 [3]): > 45100 nM | IC50 (MT4 [7]): > 36100 nM | selectivity ratio [8]: > 17.2 | selectivity ratio [10]: > 1.7

SMILES: C=C(C)[C@@H]1CC[C@]2(C(=O)N[C@@H](CC(C)C)C(=O)O)CC[C@]3(C)[C@H](CC[C@@H]4[C@@]5(C)CC[C@H](OC(=O)CC(C)(C)C(=O)O)C(C)(C)[C@@H]5CC[C@]43C)[C@@H]12
EC50 (MT4 [1]): 10 nM | EC50 (MT4 [4]): 50 nM | IC50 (MT4 [7]): 12200 nM | EC50 (MT4 [9]): 10 nM | selectivity ratio [10]: > 1220 | EC50 (MT4 [11]): 6 nM

EC50 (H9 [5]): 320 nM
SMILES: CC1(C)CC[C@]2(C(=O)O)CC[C@]3(C)C(=CC[C@@H]4[C@@]5(C)CC[C@H](OC(=O)CC(C)(C)C(=O)O)C(C)(C)[C@@H]5CC[C@]43C)[C@@H]2C1
EC50 (MT4 [1]): 8300 nM | IC50 (H9 [3]): > 42700 nM | IC50 (MT4 [7]): 20200 nM | selectivity ratio [8]: > 133 | selectivity ratio [10]: 2.4

SMILES: Cc1cn([C@H]2C[C@H](N=[N+]=[N-])[C@@H](CO)O2)c(=O)[nH]c1=O [ZIDOVUDINE]
EC50 (MT4 [4]): 19 nM | IC50 (MT4 [7]): > 37500 nM | EC50 (MT4 [9]): 13 nM | EC50 (MT4 [11]): 19 nM

SMILES: CC(C)(CC(=O)O[C@H]1CC[C@]2(C)[C@H]3C(=O)C=C4[C@@H]5C[C@@](C)(C(=O)O)CC[C@]5(C)CC[C@@]4(C)[C@]3(C)CC[C@H]2C1(C)C)C(=O)O
Activity (MT4 [1]): inactive | Activity (H9 [5]): inactive

EC50 (H9 [5]): 79 nM
SMILES: C[C@H]1[C@H](C)CC[C@]2(C(=O)O)CC[C@]3(C)C(=CC[C@@H]4[C@@]5(C)CC[C@H](OC(=O)CC(C)(C)C(=O)O)C(C)(C)[C@@H]5CC[C@]43C)[C@H]12
EC50 (MT4 [1]): 8300 nM | IC50 (H9 [3]): 28500 nM | IC50 (MT4 [7]): 21000 nM | selectivity ratio [8]: 360 | selectivity ratio [10]: 2.5

EC50 [2]: > 17100 nM | EC50 (H9 [5]): 7 nM
SMILES: C=C(C)[C@@H]1CC[C@]2(C(=O)O)CC[C@]3(C)[C@H](CC[C@@H]4[C@@]5(C)CC[C@H](OC(=O)CC(C)(C)C(=O)O)C(C)(C)[C@@H]5CC[C@]43C)[C@@H]12 [BEVIRIMAT]
EC50 (MT4 [1]): 96 nM | IC50 (H9 [3]): > 42800 nM | IC50 [6]: > 17100 nM | Activity (MT4 [12]): inactive | selectivity ratio [8]: > 6250 | EC50 (MT4 [9]): 96 nM | selectivity ratio [10]: > 52 | IC50 (MT4 [13]): > 5000 nM | EC50 (MT4 [11]): 430 nM

SMILES: C=C(C)[C@@H]1CC[C@]2(C(=O)NCCCCCCCC(=O)N[C@@H](CC(C)C)[C@H](O)CC(=O)O)CC[C@]3(C)[C@H](CC[C@@H]4[C@@]5(C)CC[C@H](O)C(C)(C)[C@@H]5CC[C@]43C)[C@@H]12
EC50 [2]: 8.6 nM | IC50 [6]: > 13200 nM

EC50 (H9 [5]): 680 nM
SMILES: C[C@H]1[C@H](C)CC[C@]2(C(=O)O)CC[C@]3(C)C(=CC[C@@H]4[C@@]5(C)CC[C@H](OC(=O)CC(C)(C)CC(=O)O)C(C)(C)[C@@H]5CC[C@]43C)[C@H]12
Activity (MT4 [1]): inactive | IC50 (H9 [3]): 28500 nM | selectivity ratio [8]: 42

SMILES: C=C(C)[C@@H]1CC[C@]2(C(=O)NCCCCCCCCCCC(=O)O)CC[C@]3(C)[C@H](CC[C@@H]4[C@@]5(C)CC[C@H](OC(=O)CC(C)(C)C(=O)O)C(C)(C)[C@@H]5CC[C@]43C)[C@@H]12
EC50 (MT4 [1]): 7 nM | IC50 (MT4 [7]): 11000 nM | selectivity ratio [10]: 1570

SMILES: CC(C)(CC(=O)O)CC(=O)O[C@H]1CC[C@]2(C)[C@H]3CC=C4[C@@H]5CC(C)(C)CC[C@]5(C(=O)O)CC[C@@]4(C)[C@]3(C)CC[C@H]2C1(C)C
Activity (MT4 [1]): inactive | Activity (H9 [5]): inactive

EC50 (H9 [5]): 9300 nM
SMILES: CC1(C)C=C2[C@H]3CC[C@@H]4[C@@]5(C)CC[C@H](OC(=O)C(C)(C)CC(=O)O)C(C)(C)[C@@H]5CC[C@@]4(C)[C@]3(C)CC[C@@]2(C(=O)NCCCCCCCCCCC(=O)O)CC1
Activity (MT4 [1]): inactive | IC50 (H9 [3]): > 32600 nM | selectivity ratio [8]: > 3.5

SMILES: CC(C)C[C@H](NC(=O)[C@@]1(C)CC[C@]2(C)CC[C@]3(C)C(=CC(=O)[C@@H]4[C@@]5(C)CC[C@H](OC(=O)CC(C)(C)C(=O)O)C(C)(C)[C@@H]5CC[C@]43C)[C@@H]2C1)C(=O)O
Activity (MT4 [1]): inactive | Activity (H9 [5]): inactive

EC50 [2]: 3580 nM | EC50 (H9 [5]): 15.6 nM
SMILES: CC(C)C[C@H](NC(=O)[C@]12CCC(C)(C)C=C1[C@H]1CC[C@@H]3[C@@]4(C)CC[C@H](OC(=O)CC(C)(C)C(=O)O)C(C)(C)[C@@H]4CC[C@@]3(C)[C@]1(C)CC2)C(=O)O
EC50 (MT4 [1]): 8.5 nM | IC50 (H9 [3]): > 42700 nM | EC50 (MT4 [4]): 130 nM | IC50 [6]: > 14300 nM | IC50 (MT4 [7]): 22500 nM | selectivity ratio [8]: > 2740 | EC50 (MT4 [9]): 8.5 nM | selectivity ratio [10]: 2650 | EC50 (MT4 [11]): 21 nM
